Bridges are numbered along the chain shown (N, C = ends). Where no end group is shown, it is not given here.
Experiments:
[1] = system: GST-D3D4-ankyrin; assay: His-tag pull-down on Co2+-NTA agarose, bound GST-D3D4-ankyrin by GST activity; assay type: binding, human; details: immobilized cdB3 variants, pH 8.0, n=2
How it was run: (§1)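 His6-tagged cdB3 (wild type or loop-deletion mutant) and GST-D3D4 ankyrin (wild type or charge-reversal mutant) were expressed in E. coli BL21(DE3)pLysS and purified. cdB3 was incubated at 4°C with increasing GST-ankyrin in pH 8.0 phosphate/KCl/imidazole buffer with 10% sucrose, 1 mg/ml BSA and PMSF. Complexes were captured on Co2+-NTA beads for 2 h, washed 3x and eluted with 250 mM imidazole. Equal cdB3 loading was checked by anti-cdB3 blot, and bound ankyrin was quantified by GST activity.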

[2] = biological target: T1, GST-D3D4-ankyrin (GST fusion construct of the D3D4 domain of ankyrin), wild type (human, UniProt P16157 402-827); assay: pull-down
T1 sequence: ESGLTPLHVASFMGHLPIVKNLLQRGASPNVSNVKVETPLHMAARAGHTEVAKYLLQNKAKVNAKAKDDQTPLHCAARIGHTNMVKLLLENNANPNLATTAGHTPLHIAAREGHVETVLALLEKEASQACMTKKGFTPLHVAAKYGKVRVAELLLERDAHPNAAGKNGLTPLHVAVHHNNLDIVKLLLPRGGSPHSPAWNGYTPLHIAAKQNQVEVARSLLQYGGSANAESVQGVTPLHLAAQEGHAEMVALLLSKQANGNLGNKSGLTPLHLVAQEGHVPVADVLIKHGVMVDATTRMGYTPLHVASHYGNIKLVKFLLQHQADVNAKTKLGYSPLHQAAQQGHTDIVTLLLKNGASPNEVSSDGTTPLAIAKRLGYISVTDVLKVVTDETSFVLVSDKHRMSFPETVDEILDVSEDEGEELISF

[3] = system: cdB3; assay: Binding of native or mutated GST-D3D4 ankyrin to His-tagged cdB3; design: species or system human; details: GST activity, n=2
How it was run: as §1

[4] = biological target: T1, GST-D3D4-ankyrin (GST fusion construct …); assay: pull-down; remark: listed apart in the source
[5] = system: GST-D3D4-ankyrin; assay type: binding, human; details: increasing concentrations of GST-D3D4-ankyrin; anti-ankyrin polyclonal antibodies
[6] = system: GST-ankyrin; assay type: binding, human; details: GST-ankyrin 1 μM on glutathione-beads; cdB3 or mutant 1 μM; anti-cdB3 antibody
How it was run: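 Purified GST-ankyrin was immobilized on glutathione beads and incubated 2 h with His6-tagged wild-type or mutant cdB3 expressed in E. coli. Beads were washed 3x with binding buffer, and captured cdB3 was quantified by dot blot with a locally prepared polyclonal anti-cdB3 antibody.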

[7] = system: glyceraldehyde-3-phosphate dehydrogenase (GAPDH); details: 2 μg/mL GAPDH, 2 min at room temperature, pH 7.0; 10 mM imidazole acetate; absorbance change at 340 nm
[8] = biological target: the molecule itself; assay: AUC

B1: double loop deleted (ΔL1 + ΔL2) cdB3: combination of loop 1 and loop 2 deletion mutant (protein)
chain: MEELQDDYEDMMEENLEQEEYEDPDIPESQMEEPAAHDTEATATDYHTTSHPGTHKVYVELQGGRWMEAARWVQLEENLGENGAWGRPHLSHLTFWSLLELRRVFTKGTVLLDLQETSLAGVANQLLDRFIFEDQIRPQDREELLRALLLKHSHAGELEALGGVKGGQPLLPQHSSLETQLFCEQGDGGTEGHSPSGILEKIPPDSEATLVLVGRADFLEQPVLGFVRLQEAAELEAVELPVPIRFLFVLLGPEAPHIDYTQLGRAAATLMSERVFRIDAYMAQSRGELLHSLEGFLDCSLVLPPTDAPSEQALLSLVPVQRELLRRRYQSSPAKPDSSFYKGLDLNGGPDDPLQQTGQLF
modifications: left off: His6, C-terminal, kept
[1]
  affinity for GST-ankyrin (in words): no affinity could be detected

B2: ΔL2 cdb3: mutant cdB3 with a diglycine bridge in place of loop 2 (residues 175–185) (protein)
chain: MEELQDDYEDMMEENLEQEEYEDPDIPESQMEEPAAHDTEATATDYHTTSHPGTHKVYVELQELVMDEKNQELRWMEAARWVQLEENLGENGAWGRPHLSHLTFWSLLELRRVFTKGTVLLDLQETSLAGVANQLLDRFIFEDQIRPQDREELLRALLLKHSHAGELEALGGVKGGQPLLPQHSSLETQLFCEQGDGGTEGHSPSGILEKIPPDSEATLVLVGRADFLEQPVLGFVRLQEAAELEAVELPVPIRFLFVLLGPEAPHIDYTQLGRAAATLMSERVFRIDAYMAQSRGELLHSLEGFLDCSLVLPPTDAPSEQALLSLVPVQRELLRRRYQSSPAKPDSSFYKGLDLNGGPDDPLQQTGQLF
modifications: left off: His6, C-terminal, kept
[1]
  affinity for GST-ankyrin (in words): no affinity could be detected

## CELVMDEKNQELC [linear loop 1 peptide (residues 63–73 of cdB3 with a cysteine at each end, reduced)]
[2]
  IC50: 55 µM

## CELVMDEKNQELC (disulfide 1-13) [cyclized loop 1 peptide (residues 63–73 of cdB3 with a cysteine at each end, disulfide-bonded)]
[2]
  IC50: ~15 µM

B3: mutated ankyrin: D3D4 domain of ankyrin with the four mutations N601D, K611E, E645K, and Q634E (protein)
chain: ESGLTPLHVASFMGHLPIVKNLLQRGASPNVSNVKVETPLHMAARAGHTEVAKYLLQNKAKVNAKAKDDQTPLHCAARIGHTNMVKLLLENNANPNLATTAGHTPLHIAAREGHVETVLALLEKEASQACMTKKGFTPLHVAAKYGKVRVAELLLERDAHPNAAGKNGLTPLHVAVHHNNLDIVKLLLPRGGSPHSPAWDGYTPLHIAAEQNQVEVARSLLQYGGSANAESVEGVTPLHLAAQKGHAEMVALLLSKQANGNLGNKSGLTPLHLVAQEGHVPVADVLIKHGVMVDATTRMGYTPLHVASHYGNIKLVKFLLQHQADVNAKTKLGYSPLHQAAQQGHTDIVTLLLKNGASPNEVSSDGTTPLAIAKRLGYISVTDVLKVVTDETSFVLVSDKHRMSFPETVDEILDVSEDEGEELISF
modifications: left off: GST, end not stated, kept
[3]; N601D, K611E, Q634E, E645K mutant
  affinity of mutated ankyrin for cdB3 (in words): unable to bind cdB3

B4: Wild-type ankyrin: GST fusion construct of the D3D4 domain of ankyrin (protein)
chain: ESGLTPLHVASFMGHLPIVKNLLQRGASPNVSNVKVETPLHMAARAGHTEVAKYLLQNKAKVNAKAKDDQTPLHCAARIGHTNMVKLLLENNANPNLATTAGHTPLHIAAREGHVETVLALLEKEASQACMTKKGFTPLHVAAKYGKVRVAELLLERDAHPNAAGKNGLTPLHVAVHHNNLDIVKLLLPRGGSPHSPAWNGYTPLHIAAKQNQVEVARSLLQYGGSANAESVQGVTPLHLAAQEGHAEMVALLLSKQANGNLGNKSGLTPLHLVAQEGHVPVADVLIKHGVMVDATTRMGYTPLHVASHYGNIKLVKFLLQHQADVNAKTKLGYSPLHQAAQQGHTDIVTLLLKNGASPNEVSSDGTTPLAIAKRLGYISVTDVLKVVTDETSFVLVSDKHRMSFPETVDEILDVSEDEGEELISF
modifications: left off: GST, end not stated, kept
[3]; read-out: apparent dissociation constant of ankyrin for cdB3
  Kd: ~0.4 µM

B5: cytoplasmic domain of band 3 (cdB3), wild type, with COOH-terminal His6-tag (domain or fragment, human)
chain: MEELQDDYEDMMEENLEQEEYEDPDIPESQMEEPAAHDTEATATDYHTTSHPGTHKVYVELQELVMDEKNQELRWMEAARWVQLEENLGENGAWGRPHLSHLTFWSLLELRRVFTKGTVLLDLQETSLAGVANQLLDRFIFEDQIRPQDREELLRALLLKHSHAGELEALGGVKPAVLTRSGDPSQPLLPQHSSLETQLFCEQGDGGTEGHSPSGILEKIPPDSEATLVLVGRADFLEQPVLGFVRLQEAAELEAVELPVPIRFLFVLLGPEAPHIDYTQLGRAAATLMSERVFRIDAYMAQSRGELLHSLEGFLDCSLVLPPTDAPSEQALLSLVPVQRELLRRRYQSSPAKPDSSFYKGLDLNGGPDDPLQQTGQLF
[4]
  Kd: ~0.4 µM

B6: native cdB3: cytoplasmic domain of band 3 (protein)
chain: MEELQDDYEDMMEENLEQEEYEDPDIPESQMEEPAAHDTEATATDYHTTSHPGTHKVYVELQELVMDEKNQELRWMEAARWVQLEENLGENGAWGRPHLSHLTFWSLLELRRVFTKGTVLLDLQETSLAGVANQLLDRFIFEDQIRPQDREELLRALLLKHSHAGELEALGGVKPAVLTRSGDPSQPLLPQHSSLETQLFCEQGDGGTEGHSPSGILEKIPPDSEATLVLVGRADFLEQPVLGFVRLQEAAELEAVELPVPIRFLFVLLGPEAPHIDYTQLGRAAATLMSERVFRIDAYMAQSRGELLHSLEGFLDCSLVLPPTDAPSEQALLSLVPVQRELLRRRYQSSPAKPDSSFYKGLDLNGGPDDPLQQTGQLF
modifications: left off: His6, C-terminal, kept
[5]
  GST-ankyrin binding by dot blot (in words): usual prominent binding
[6]
  affinity for immobilized GST-ankyrin by dot blot (in words): strong affinity
[7]
  inhibition of GAPDH: 90%

B7: cdB3 ΔL1 (cdB3 with loop 1, residues 63–73, replaced by a diglycine bridge) (domain or fragment, human)
chain: MEELQDDYEDMMEENLEQEEYEDPDIPESQMEEPAAHDTEATATDYHTTSHPGTHKVYVELQGGRWMEAARWVQLEENLGENGAWGRPHLSHLTFWSLLELRRVFTKGTVLLDLQETSLAGVANQLLDRFIFEDQIRPQDREELLRALLLKHSHAGELEALGGVKPAVLTRSGDPSQPLLPQHSSLETQLFCEQGDGGTEGHSPSGILEKIPPDSEATLVLVGRADFLEQPVLGFVRLQEAAELEAVELPVPIRFLFVLLGPEAPHIDYTQLGRAAATLMSERVFRIDAYMAQSRGELLHSLEGFLDCSLVLPPTDAPSEQALLSLVPVQRELLRRRYQSSPAKPDSSFYKGLDLNGGPDDPLQQTGQLF
[8]
  stoichiometry N: 2

B8: cdB3 ΔL1: mutant cdB3 with loop 1 (residues 63–73) replaced by a diglycine bridge (protein)
chain: MEELQDDYEDMMEENLEQEEYEDPDIPESQMEEPAAHDTEATATDYHTTSHPGTHKVYVELQGGRWMEAARWVQLEENLGENGAWGRPHLSHLTFWSLLELRRVFTKGTVLLDLQETSLAGVANQLLDRFIFEDQIRPQDREELLRALLLKHSHAGELEALGGVKPAVLTRSGDPSQPLLPQHSSLETQLFCEQGDGGTEGHSPSGILEKIPPDSEATLVLVGRADFLEQPVLGFVRLQEAAELEAVELPVPIRFLFVLLGPEAPHIDYTQLGRAAATLMSERVFRIDAYMAQSRGELLHSLEGFLDCSLVLPPTDAPSEQALLSLVPVQRELLRRRYQSSPAKPDSSFYKGLDLNGGPDDPLQQTGQLF
modifications: left off: His6, C-terminal, kept
[6]
  affinity for immobilized GST-ankyrin by dot blot (in words): no affinity for ankyrin
